Test results: ChEMBL document CHEMBL1148762, “Lysosome and HER3 (ErbB3) selective anticancer agent kahalalide F: semisynthetic modifications and antifungal lead-exploration studies” (J Med Chem, 2007)
≈ marks a conversion by molar mass, not a printed value.

Assays:
Candida albicans = assay: Antimicrobial activity against Candida albicans ATCC 90028; assay type: functional, organism-based
Aspergillus fumigatus = assay: Antimicrobial activity against Aspergillus fumigatus ATCC 90906; assay type: functional, organism-based
[1] = tested on: Mycobacterium intracellulare; assay: Antimicrobial activity against Mycobacterium intracellular ATCC 23068; assay type: functional, organism-based
Cryptococcus neoformans = assay: Antimicrobial activity against Cryptococcus neoformans ATCC 90113; assay type: functional, organism-based
[2] = tested on: Mycobacterium tuberculosis; assay: Antibacterial activity against Mycobacterium tuberculosis H37Rv at 16 ug/mL by micro plate alamar blue assay; assay type: functional
In short: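 M. tuberculosis H37Rv ATCC 27294 grown in BACTEC 12B medium; microplate Alamar blue assay (MABA). Primary screen at a single concentration of 16 µg/mL, read as percent inhibition.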

Row | Structure (SMILES) | IC50 (Candida albicans) [µM] | IC50 (Aspergillus fumigatus) [µM] | IC50 [1] [µM] | IC50 (Cryptococcus neoformans) [µM] | inhibition at 16 µg/mL [2] [%] | MBC [1] [µM] | MIC [1] [µM]
1 | C/C=C(\NC(=O)[C@H](Cc1ccccc1)NC(=O)[C@H](NC(=O)[C@H](NC(=O)[C@H](NC(=O)[C@H](NC(=O)[C@H](CCCN)NC(=O)[C@H]1CCCN1C(=O)[C@H](NC(=O)[C@@H](NC(=O)[C@@H](NC(=O)[C@H](NC(=O)CCCC(C)C)C(C)C)[C@@H](C)O)C(C)C)C(C)C)[C@@H](C)CC)[C@@H](C)O)[C@@H](C)CC)C(C)C)C(=O)N[C@H](C(=O)O)C(C)C [KAHALALIDE G] | > 13.4 | > 13.4 | > 13.4 | > 13.4 | 29 |  | 
2 | C/C=C1\NC(=O)[C@H](Cc2ccccc2)NC(=O)[C@@H](C(C)C)NC(=O)[C@@H]([C@@H](C)CC)NC(=O)[C@H](NC(=O)[C@H](NC(=O)[C@H](CCCN(Cc2ccc(F)cc2)Cc2ccc(F)cc2)NC(=O)[C@H]2CCCN2C(=O)[C@H](NC(=O)[C@@H](NC(=O)[C@@H](NC(=O)[C@H](NC(=O)CCCC(C)C)C(C)C)[C@@H](C)O)C(C)C)C(C)C)[C@@H](C)CC)[C@@H](C)OC(=O)[C@H](C(C)C)NC1=O | > 11.8 | > 11.8 | > 11.8 | > 11.8 |  |  | 
3 | C/C=C1\NC(=O)[C@H](Cc2ccccc2)NC(=O)[C@@H](C(C)C)NC(=O)[C@@H]([C@@H](C)CC)NC(=O)[C@H](NC(=O)[C@H](NC(=O)[C@H](CCCNCc2ccc(F)cc2)NC(=O)[C@H]2CCCN2C(=O)[C@H](NC(=O)[C@@H](NC(=O)[C@@H](NC(=O)[C@H](NC(=O)CCCC(C)C)C(C)C)[C@@H](C)O)C(C)C)C(C)C)[C@@H](C)CC)[C@@H](C)OC(=O)[C@H](C(C)C)NC1=O | > 12.6 | > 12.6 | > 20 | 3.77 |  |  | 
4 | C/C=C1\NC(=O)[C@H](Cc2ccccc2)NC(=O)[C@@H](C(C)C)NC(=O)[C@@H]([C@@H](C)CC)NC(=O)[C@H](NC(=O)[C@H](NC(=O)[C@H](CCCNC(=O)c2cc3ccc(N(CC)CC)cc3oc2=O)NC(=O)[C@H]2CCCN2C(=O)[C@H](NC(=O)[C@@H](NC(=O)[C@@H](NC(=O)[C@H](NC(=O)CCCC(C)C)C(C)C)[C@@H](C)O)C(C)C)C(C)C)[C@@H](C)CC)[C@@H](C)OC(=O)[C@H](C(C)C)NC1=O | > 11.6 | > 11.6 | > 11.6 | > 11.6 |  |  | 
5 | O=C(O)c1cn(C2CC2)c2cc(N3CCNCC3)c(F)cc2c1=O [CIPROFLOXACIN] |  |  | 0.42 |  |  | > 1 | 1 (≈ 0.331 µg/mL)
